Screening results: PubChem BioAssay, Broad Institute
T cruzi repl = blocks replication of Trypanosoma cruzi; AID 1885; inhibition, % (concentration not given with the values); T. cruzi beta-gal in NIH3T3, luminescence, 90 h; 300,000 tested, 1.4% active;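 active means mean inhibition across valid replicates above about 55%, limit read from the data; inconclusive means mean below that limit but half or more replicates reach it; inactive means mean below it, under half of replicates reach it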;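 further: signal also drops with host cell toxicity which is not excluded here; higher percent means less beta-gal luminescence so fewer parasites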
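compound dosing = single 50 nL compound addition per well in DMSO | material = NIH/3T3 host cells with β-galactosidase reporter T. cruzi | input = 5,000 host fibroblasts per well | timing = ≥90 h infection period, 3 h prior cell attachment | read-out basis = percent inhibition of parasite-derived β-gal signal | detection = GalScreen β-gal luminescence, detergent lysis, 60 min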
CSC inhib = cancer stem cell inhibition; 300,000 tested, 1.1% active; inhibition, % at 7.5 µM; cancer stem cell-like cells viability, luminescence; in the data active means inhibition above about 75%; inconclusive means no clear call, values can overlap the other calls; tested in HMLE shEcad cells
Calb FLC = affects C. albicans growth with fluconazole; C. albicans CaCi-2 + fluconazole, Alamar Blue growth, 48 h; growth inhibition, % (concentration not given with the values); 300,000 tested, 0.57% active;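 active means growth inhibition above about 58% in most replicates, limit read from the data, passing the limit was not always enough; inconclusive means exactly half the replicates above a set limit; inactive means most replicates below a set limit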;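 further: all wells also contain fluconazole at 8 µg/ml as a sub-toxic cotreatment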
HIF activator = HIF pathway transcriptional activation | U2OS HRE-luciferase reporter, luminescence; normalized: DMSO 0%, desferrioxamine 100% | activation, % at 7.5 µM (by protocol) | 300,000 tested, 0.32% active | AID 1910;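 active means mean activation of at least 10% of the iron chelator positive control signal, with at least half of replicates also reaching 10%; inconclusive means mean and replicate majority disagree about reaching 10%; inactive means mean and most replicates under 10%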
Beta cell apopt = beta cell apoptosis inhibition; 300,000 tested, 0.8% active; protection from apoptosis, % (no concentration beside the values); INS-1E cytokine-induced death, ATP luminescence, 48 h; percent of positive-control rescue, neutral wells zero;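 active means Every replicate reaches about 75%, or at least half do and their mean reaches it too, limit read from the data; inconclusive means At least half of replicates reach the limit but their mean does not; inactive means Under half of replicates reach the limit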;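 further: higher means more ATP so stronger rescue from cytokine killing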
PolyA inhibitor = yeast polyadenylation inhibition | 300,000 tested, 0.02% active | S. cerevisiae SKY197-pL101 polyadenylation reporter, beta-gal luminescence; efflux-impaired pdr1/pdr3 knockout yeast; score 100 = 6 SD above DMSO | activity score, % at 12 µM;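 active means lowest replicate activity score at least 50, where 100 means six control SD above control mean; inconclusive means lowest score under 50 but half or more replicates reach 50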;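 further: yeast exposed to compound for 9 h at 30 °C; higher score means more reporter readthrough which indicates perturbed polyadenylation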
Numbers stand for hits. Rows were chosen to be rich in hits. Some 3.1% of all compounds tested hit in one or more screens of this group.

Results for COc1ccc(NCc2nnc(SCC(=O)Nc3nc(-c4ccccc4)cs3)n2-c2ccccc2)cc1 ?
T cruzi repl: inactive; CSC inhib: inactive; Calb FLC: inactive; HIF activator: inactive; Beta cell apopt: inconclusive; PolyA inhibitor: inactive

What do the screens show for `CCCCCCc1cc2cc(S(=O)(=O)c3ccc(C)cc3)c(=O)oc2cc1O`?
T cruzi repl: inactive; CSC inhib: 89.1; Calb FLC: inactive; Beta cell apopt: inactive; PolyA inhibitor: inactive

Results for Cc1cccc(C)c1N/C=C/c1onc(C)c1[N+](=O)[O-] ?
T cruzi repl: inactive; CSC inhib: inactive; Calb FLC: inactive; HIF activator: inactive; Beta cell apopt: inactive; PolyA inhibitor: inactive

What do the screens show for `COc1ccccc1NC(=O)CSc1nncs1`?
CSC inhib: inactive; Beta cell apopt: inactive

How did COc1cccc(-c2sc3ccc(OC)cc3c2-c2ccc(OCCN3CCOCC3)cc2)c1 do in these assays?
CSC inhib: 104.0; Beta cell apopt: inactive

What do the screens show for `Cc1cc(CNC(=O)COc2ccccc2F)c2ccccc2n1`?
T cruzi repl: inactive; CSC inhib: inactive; Calb FLC: inactive; HIF activator: inactive; Beta cell apopt: inactive; PolyA inhibitor: inactive

Results for CCN1/C(=C/C=C/c2sc3ccccc3[n+]2CC)Sc2ccccc21 ?
T cruzi repl: inactive; CSC inhib: 79; Calb FLC: inactive; HIF activator: inactive; Beta cell apopt: 101; PolyA inhibitor: 93

What do the screens show for `CCCCC1(Cc2cccc([N+](=O)[O-])c2)C(=O)N(c2ccccc2)N(c2ccccc2)C1=O`?
T cruzi repl: inactive; CSC inhib: inactive; Calb FLC: inactive; HIF activator: inactive; Beta cell apopt: inactive; PolyA inhibitor: inactive

How did O=C(Nc1ccccc1F)c1ccc([N+](=O)[O-])s1 do in these assays?
T cruzi repl: 65; CSC inhib: inactive; Calb FLC: inactive; HIF activator: inactive; Beta cell apopt: inactive; PolyA inhibitor: inactive

Results for N#Cc1c(N)c(C#N)c(-c2ccc3c(c2)OCO3)c2c1CCCC2 ?
T cruzi repl: inactive; CSC inhib: inactive; Calb FLC: inactive; HIF activator: inactive; Beta cell apopt: inactive; PolyA inhibitor: inactive

What do the screens show for `Cc1ccc(C(=O)NCc2ccccn2)cc1NC1=NC2CS(=O)(=O)CC2S1` (stereo not drawn)?
T cruzi repl: inactive; CSC inhib: inactive; Calb FLC: inactive; HIF activator: inactive; Beta cell apopt: inactive; PolyA inhibitor: inactive

Results for CC12CCC(C(=O)N(NC(=O)c3cc(Cl)ccc3O)C1=O)C2(C)C (stereo not drawn) ?
T cruzi repl: inactive; CSC inhib: inactive; Calb FLC: inactive; HIF activator: inactive; Beta cell apopt: inactive; PolyA inhibitor: inactive

Results for Cc1ccc2oc(-c3cccc(NC(=O)Cn4cnc5c(=O)n(C)c(=O)n(C)c54)c3)nc2c1 ?
T cruzi repl: inactive; CSC inhib: inactive; Calb FLC: 122.4; HIF activator: inactive; Beta cell apopt: inactive; PolyA inhibitor: inactive

Results for O=C(NCCCN1CCOCC1)c1cc2ccccc2cc1O ?
T cruzi repl: inactive; CSC inhib: inactive; Calb FLC: inactive; HIF activator: inactive; Beta cell apopt: inactive; PolyA inhibitor: inactive

Results for COc1ccc(-n2c(-c3ccc(Br)cc3)n[nH]c2=S)cc1 ?
T cruzi repl: inactive; CSC inhib: inactive; Calb FLC: inactive; HIF activator: inactive; Beta cell apopt: inactive; PolyA inhibitor: inactive

Results for COCCNC(=O)CCCn1c(=O)c2cc(OC)c(OC)cc2n(CC(=O)NCCC2=CCCCC2)c1=O ?
T cruzi repl: inactive; CSC inhib: inactive; Calb FLC: 51.1; HIF activator: inactive; Beta cell apopt: inactive; PolyA inhibitor: inactive

What do the screens show for `CCCC(=O)NC(c1cccs1)c1cc(Cl)c2cccnc2c1O` (stereo not drawn)?
T cruzi repl: 77.7; CSC inhib: inactive; Calb FLC: 86.1; HIF activator: 28.7; Beta cell apopt: 93.2

How did O=C(CSc1nnc(-c2ccccc2)c(-c2ccccc2)n1)NC1CCS(=O)(=O)C1 (stereo not drawn) do in these assays?
T cruzi repl: inactive; Calb FLC: inactive; HIF activator: inactive; Beta cell apopt: inactive; PolyA inhibitor: inactive

How did CCN1C(=O)[C@H]2[C@@H](c3ccc(-c4cc(C(C)=O)cs4)cc3)N3CCC[C@@]3(C(=O)OC)[C@H]2C1=O do in these assays?
CSC inhib: inactive; Beta cell apopt: inactive

How did O=C(N/N=C/c1ccc(O)cc1O)c1ccc(CN2C(=O)c3cccc4cccc2c34)cc1 do in these assays?
T cruzi repl: inactive; CSC inhib: inactive; Calb FLC: 107.8; HIF activator: 13.1; Beta cell apopt: 93.2; PolyA inhibitor: inactive

How did COc1cccc(C(=O)Nc2nnc(-c3ccc(Cl)cc3)o2)c1 do in these assays?
T cruzi repl: inactive; CSC inhib: inactive; Calb FLC: inactive; HIF activator: inactive; Beta cell apopt: inactive; PolyA inhibitor: inactive

How did O=C(NC(CC(=O)N1CCCC(C(F)(F)F)C1)c1ccccc1)c1ccccc1Cl (stereo not drawn) do in these assays?
T cruzi repl: inactive; CSC inhib: inactive; Calb FLC: inconclusive; HIF activator: inactive; Beta cell apopt: inactive; PolyA inhibitor: inactive

What do the screens show for `COC/C=C/C1=CC2=CC(=O)C(C)(OC(=O)c3cnc4ccccc4n3)C(=O)C2=CO1` (stereo not drawn)?
T cruzi repl: inactive; CSC inhib: inactive; Calb FLC: inactive; HIF activator: inactive; Beta cell apopt: inactive; PolyA inhibitor: inactive

Results for COc1cc(OC)cc(C(=O)OC/C(O)=C(\C#N)c2nc3ccccc3[nH]2)c1 ?
T cruzi repl: inactive; CSC inhib: inactive; Calb FLC: inactive; HIF activator: inactive; Beta cell apopt: 101.1; PolyA inhibitor: inactive

Results for CC(C)(Sc1ccc(CCN(CCCCC2CCCCC2)C(=O)NC2CCCCC2)cc1)C(=O)O ?
CSC inhib: 98.7; Beta cell apopt: inactive

What do the screens show for `O=c1cc(N2CCCCC2)c(-c2ccccc2)nn1Cc1c(Cl)cccc1Cl`?
T cruzi repl: inactive; CSC inhib: 104; Calb FLC: inactive; HIF activator: inactive; Beta cell apopt: inactive; PolyA inhibitor: inactive

What do the screens show for `O=C(Nc1ccccc1-c1nc2ccccc2[nH]1)c1sc2ccccc2c1Cl`?
T cruzi repl: 60.3; CSC inhib: inactive; Calb FLC: inactive; HIF activator: inactive; Beta cell apopt: inactive; PolyA inhibitor: inactive

What do the screens show for `O=C(c1ccc2c3n(nc2c1)-c1ccccc1CO3)N1CCCCC1`?
T cruzi repl: inactive; CSC inhib: inconclusive; Calb FLC: inactive; HIF activator: inactive; Beta cell apopt: inactive; PolyA inhibitor: inactive

How did O=C(CC1Oc2ccccc2NC1=O)NCc1ccccc1 (stereo not drawn) do in these assays?
T cruzi repl: inactive; CSC inhib: inactive; Calb FLC: inactive; PolyA inhibitor: inactive

How did COc1ccc(-n2c(SCC(=O)N/N=C(\C)c3cccnc3)nc3ccccc3c2=O)cc1 do in these assays?
T cruzi repl: inactive; CSC inhib: inactive; Calb FLC: inactive; HIF activator: inactive; Beta cell apopt: inactive; PolyA inhibitor: inactive

How did COc1ccccc1[C@]1(C)ON(c2ccccc2C(F)(F)F)C1=O do in these assays?
CSC inhib: inactive; Beta cell apopt: inactive
